Experimental findings from PubChem BioAssay are described below.

Active and inactive are the calls of the source.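 The calls were made as follows, unless noted: active = Her2 level under about 52% in both replicate screens, with viability over 70% of control (limit read from the data); inconclusive = Her2 under the limit in one screen only, or viability under 70%; inactive = Her2 level above the set limit.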

Experiment [1] can be described thus: Her2 expression decrease, cell viability multiplex – SKBR3 breast tumor cells, AlphaScreen, ATP viability, primary screen (AID 461).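 As to Her2 level: lower value means less Her2 protein in the cells.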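 As to viability: percent of carrier control wells set as 100% viability.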 The settings on record: SKBR3 Her2 protein level, 18-24 h, measured here: SKBR3 viability, ATP luminescence, at 10 µM.
Experiment [2] deals with Receptor tyrosine-protein kinase erbB-2 (Homo sapiens) (UniProt P04626). Described as above. As to conditions: 18-24 h, at 10 µM, stronger effect = lower value.
Experiment [3] is described as follows: reduced viability of SK-BR-3 breast cancer cells – cell-based, 24 h, human, pilot screen (AID 572;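 active = viability at or below 10% of carrier control in both of two separate runs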;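 also: compound exposure lasted between 18 and 24 h rather than exactly 24 h; 100% = carrier-treated control wells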). As to conditions: SK-BR-3 viability, CellTiter-Glo luminescence, at 10 µM, stronger effect = lower value. (Cellular ATP, detected with luciferase, serves as a proxy for viable cell number.)
Experiment [4] is described as follows: HUVEC growth inhibition – cell-based, human, primary screen (AID 575;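 active = viability at or below 30% in both replicate assays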;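 also: 100% = median of untreated cell wells with 0.1% DMSO on each plate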). The settings on record: HUVEC proliferation, CellTiter-Glo luminescence, 72 h; at 10 µM; stronger effect = lower value. The essentials:
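system = HUVEC primary cells | amount = 1250 cells/well | buffer or medium = supplemented EBM, 2% fetal bovine serum | dosing = single-point 10 µM, DMSO 0.1% final | times = 72 h compound incubation | detection = CTG luminescence | read-out = % viability relative to median vehicle-well signal on each plate | control set = vehicle and MePR control wells | format = collagen-coated 384-well format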

The nature of experiment [5]: H69AR cell proliferation blockers – human, duplicate replicates, primary screen (AID 580;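 active = viability at or under a set limit in both replicates, limit being median viability minus 3 SD, cut at about 48% in these data, passing the limit was not always enough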;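 also: 100% = mean luminescence of untreated wells and 0% = no signal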). As to conditions: H69AR lung tumor cells viability, ATP luminescence, 72 h; at 10 µM; stronger effect = lower value.
Experiment [6] can be described thus: MRP1 drug-resistance reversers in H69AR cells – cell-based, doxorubicin co-treatment, pilot screen (AID 601;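 active = viability loss from added drug above about 55%, and viability with drug at most 40%, in both replicates, limit read from the data, passing the limit was not always enough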). As to conditions: CellTiter-Glo, 72 h, at 10 µM; for differential viability (reversal): stronger effect = higher value.
Experiment [7] can be described thus: yeast transport mutant growth inhibition pilot in 384-well plates, post-Golgi transport modulator project (AID 636; in the data active = inhibition above about 31%). The settings on record: absorbance 615 nm, about 18 h, stronger effect = higher value.
Experiment [8] can be described thus: growth suppression of yeast trafficking mutant, preliminary HTS, modulators of trafficking downstream of Golgi apparatus project, 1536-format plate, OD 615 nm (AID 637; in the data active = inhibition above about 30%). The settings on record: yeast transport mutant growth, absorbance 615 nm, 18 h; stronger effect = higher value.
The mark [9] stands for this setting: H69AR cells + 2 uM doxorubicin, measured here: viability with 2 uM doxorubicin, stronger effect = lower value.
Where [10] appears, read: H69AR cells, compound alone cytotoxicity.

Chain of Receptor tyrosine-protein kinase erbB-2 (Homo sapiens) (P04626 whole entry, looked up): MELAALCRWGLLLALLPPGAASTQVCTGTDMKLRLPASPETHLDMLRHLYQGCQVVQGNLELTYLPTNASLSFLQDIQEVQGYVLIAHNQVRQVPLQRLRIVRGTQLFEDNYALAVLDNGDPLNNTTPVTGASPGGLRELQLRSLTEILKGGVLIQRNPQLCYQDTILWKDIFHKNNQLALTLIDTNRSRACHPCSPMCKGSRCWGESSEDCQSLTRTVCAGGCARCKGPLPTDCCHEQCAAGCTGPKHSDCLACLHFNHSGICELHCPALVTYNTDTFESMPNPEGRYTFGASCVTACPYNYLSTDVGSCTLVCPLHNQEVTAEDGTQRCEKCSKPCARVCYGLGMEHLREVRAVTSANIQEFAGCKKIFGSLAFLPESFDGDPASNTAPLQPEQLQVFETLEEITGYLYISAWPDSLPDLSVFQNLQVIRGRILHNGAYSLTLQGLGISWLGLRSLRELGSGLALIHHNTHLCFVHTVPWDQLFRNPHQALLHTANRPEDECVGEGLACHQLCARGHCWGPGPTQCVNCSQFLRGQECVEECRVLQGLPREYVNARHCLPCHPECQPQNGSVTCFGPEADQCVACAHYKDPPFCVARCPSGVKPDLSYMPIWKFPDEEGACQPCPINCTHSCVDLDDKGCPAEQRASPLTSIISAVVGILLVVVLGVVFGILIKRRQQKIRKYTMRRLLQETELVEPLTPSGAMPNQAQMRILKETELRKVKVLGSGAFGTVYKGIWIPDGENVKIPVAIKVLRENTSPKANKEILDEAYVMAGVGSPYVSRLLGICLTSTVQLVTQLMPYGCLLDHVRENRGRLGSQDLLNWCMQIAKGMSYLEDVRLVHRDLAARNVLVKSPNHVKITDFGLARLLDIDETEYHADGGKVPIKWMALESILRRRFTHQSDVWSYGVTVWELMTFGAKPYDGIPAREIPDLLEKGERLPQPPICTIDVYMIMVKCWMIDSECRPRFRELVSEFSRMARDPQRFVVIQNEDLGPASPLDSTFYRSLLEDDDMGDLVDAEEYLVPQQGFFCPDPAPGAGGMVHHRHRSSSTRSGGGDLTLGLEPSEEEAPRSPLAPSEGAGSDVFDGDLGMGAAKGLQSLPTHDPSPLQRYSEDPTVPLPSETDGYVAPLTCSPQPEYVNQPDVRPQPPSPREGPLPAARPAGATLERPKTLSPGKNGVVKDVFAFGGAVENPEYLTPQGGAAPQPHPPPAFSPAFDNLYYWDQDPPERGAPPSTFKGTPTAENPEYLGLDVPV

In general, viability refers to a read-out of living cells in per cent, often relative to untreated cells. One may read the inhibition as the relative decrease from the control value, in per cent. Regarding `COc1ccc2ccccc2c1CN1CCCC(CO)C1` (stereo not given), the viability in experiment [1] was 92.5%; in experiment [3] it was 92.5% (inactive); in experiment [4] it was 92.9% (inactive); in experiment [5], 82% (inactive); in experiment [6] (setting [9]), 80.5%; in experiment [6] (setting [10]), 82%. Besides, the Her2 level in experiment [2] was 85.5% (inactive). For the same compound, the differential viability (reversal) in experiment [6] (H69AR cells + 2 uM doxorubicin) is 1.51% (inactive). Also, the inhibition in experiment [7] is -1.82% (inactive); in experiment [8], 0.82% (inactive).
In the case of `Cc1ccccc1OCc1nc2ccccc2c(=O)n1/N=C/c1ccco1`, the viability in experiment [1] is 102%; in experiment [3], 102% (inactive); in experiment [4] it was 71% (inactive); in experiment [5], 104% (inactive); in experiment [6] (setting [9]) it was 95.3%; in experiment [6] (setting [10]), 104%. Moreover, in experiment [2], the Her2 level is 100% (inactive). Moreover, in experiment [6] (H69AR cells + 2 uM doxorubicin), the differential viability (reversal) is 8.3% (inactive). In addition, the inhibition is 0.53% (inactive) in experiment [7] and -2.9% (inactive) in experiment [8].
Take `O=C(NCC1CCCO1)c1ccc(N2CCCCC2)nc1` (stereo not given): the viability in experiment [1] was 91.5%; in experiment [3], 91.5% (inactive); in experiment [4], 113% (inactive); in experiment [5], 90.1% (inactive); in experiment [6] (setting [9]), 85.6%; in experiment [6] (setting [10]) it was 90.1%. In addition, in experiment [2], the Her2 level was 109% (inactive). In addition, the differential viability (reversal) in experiment [6] (H69AR cells + 2 uM doxorubicin) is 4.52% (inactive). For the same compound, the results for the inhibition in experiment [7] and in experiment [8] were 0.26% (inactive) and -2.83% (inactive), respectively.
`COc1ccc(CCn2c(N)c(C#N)c3nc4ccccc4nc32)cc1OC`: the viability is 64% in experiment [1]; 64% (inactive) in experiment [3]; 94.3% (inactive) in experiment [4]; 90.4% (inactive) in experiment [5]; 89.6% in experiment [6] (setting [9]); 90.4% in experiment [6] (setting [10]). Also, the Her2 level in experiment [2] was 82.5% (inactive). For the same compound, the differential viability (reversal) in experiment [6] (H69AR cells + 2 uM doxorubicin) was 0.84% (inactive). In addition, the inhibition in experiment [7] is -1.45% (inactive); in experiment [8], 7.87% (inactive).
For the compound `O=C(OCCCN1C(=O)c2ccccc2C1=O)c1ccco1`, the viability in experiment [1] is 102%; in experiment [3] it was 102% (inactive); in experiment [4], 96% (inactive); in experiment [5], 95.2% (inactive); in experiment [6] (setting [9]), 93.9%; in experiment [6] (setting [10]), 95.2%. Also, the Her2 level in experiment [2] is 105% (inactive). Besides, in experiment [6] (H69AR cells + 2 uM doxorubicin), the differential viability (reversal) is 1.29% (inactive). In addition, the inhibition in experiment [7] was 0.79% (inactive); in experiment [8] it was -0.16% (inactive).
For `c1ccc2c(c1)nc(-c1ccncc1)n1nnnc21`, the viability in experiment [1] is 96.5%; in experiment [3], 96.5% (inactive); in experiment [4], 93.5% (inactive); in experiment [5] it was 93.2% (inactive); in experiment [6] (setting [9]), 84.4%; in experiment [6] (setting [10]) it was 93.2%. The Her2 level in experiment [2] was 99.5% (inactive). For the same compound, the differential viability (reversal) in experiment [6] (H69AR cells + 2 uM doxorubicin) was 8.75% (inactive). In addition, the figures for the inhibition in experiment [7] and in experiment [8] were -6% (inactive) and -0.16% (inactive), respectively.
Take `CN(C)c1ccc(C=Nc2ccc(N(C)C)cc2)cc1`: the viability in experiment [1] was 104%; in experiment [3] it was 104% (inactive); in experiment [4], 74.2% (inactive); in experiment [5] it was 70.4% (inactive); in experiment [6] (setting [9]), 78.1%; in experiment [6] (setting [10]), 70.4%. Moreover, the Her2 level in experiment [2] was 94% (inactive). The differential viability (reversal) in experiment [6] (H69AR cells + 2 uM doxorubicin) was -7.71% (inactive). The inhibition in experiment [7] is -6.22% (inactive); in experiment [8], -6.23% (inactive).
In the case of `CCOc1ccc2[nH]cc(C(=O)N3CCN(CC)CC3)c(=O)c2c1`, the viability in experiment [1] was 98%; in experiment [3], 98% (inactive); in experiment [4], 91.2% (inactive); in experiment [5], 89.6% (inactive); in experiment [6] (setting [9]), 104%; in experiment [6] (setting [10]) it was 89.6%. Further, the Her2 level in experiment [2] is 104% (inactive). Besides, in experiment [6] (H69AR cells + 2 uM doxorubicin), the differential viability (reversal) was -14.2% (inactive). Further, the inhibition in experiment [7] is 2.67% (inactive); in experiment [8], 19% (inactive).
Turning to `COc1cc(N=c2ssnc2Cl)cc(OC)c1`, the viability was 84.5% in experiment [1]; 84.5% (inactive) in experiment [3]; 78% (inactive) in experiment [4]; 3.23% (active) in experiment [5]; 4.61% in experiment [6] (setting [9]); 3.23% in experiment [6] (setting [10]). The Her2 level in experiment [2] is 111% (inactive). Besides, the differential viability (reversal) in experiment [6] (H69AR cells + 2 uM doxorubicin) is -1.38% (inactive). The inhibition in experiment [7] was -5% (inactive); in experiment [8], 0.48% (inactive).
On to `CC(=O)c1c(C)[nH]c(C(=O)OCc2nnc(-c3ccccc3)o2)c1C`, for which the viability in experiment [1] was 92%; in experiment [3], 92% (inactive); in experiment [4], 70.4% (inactive); in experiment [5] it was 72.6% (inactive); in experiment [6] (setting [9]), 78.3%; in experiment [6] (setting [10]), 72.6%. Also, the Her2 level in experiment [2] was 96.5% (inactive). The differential viability (reversal) in experiment [6] (H69AR cells + 2 uM doxorubicin) is -5.71% (inactive). Also, the inhibition is 0% (inactive) in experiment [7] and 26.7% (inactive) in experiment [8].
`COc1ccc(C(=O)N2CCN(C3CCCCC3)CC2)c(OC)c1`: the viability in experiment [1] is 82.5%; in experiment [3], 82.5% (inactive); in experiment [4], 88.3% (inactive); in experiment [5], 95.3% (inactive); in experiment [6] (setting [9]), 94.9%; in experiment [6] (setting [10]), 95.3%. The Her2 level in experiment [2] was 104% (inactive). The differential viability (reversal) in experiment [6] (H69AR cells + 2 uM doxorubicin) was 0.4% (inactive). The inhibition in experiment [7] was -2.53% (inactive); in experiment [8] it was 11.8% (inactive).
For the compound `O=C(COc1ccccc1Cl)OCC(=O)N1CCN(S(=O)(=O)c2ccccc2)CC1`, the viability in experiment [1] was 101%; in experiment [3], 101% (inactive); in experiment [4] it was 89.4% (inactive); in experiment [5], 87.4% (inactive); in experiment [6] (setting [9]) it was 89.2%; in experiment [6] (setting [10]) it was 87.4%. Moreover, in experiment [2], the Her2 level is 85% (inactive). Besides, in experiment [6] (H69AR cells + 2 uM doxorubicin), the differential viability (reversal) was -1.84% (inactive). Besides, the inhibition in experiment [7] was -6.13% (inactive); in experiment [8] it was -2.79% (inactive).
With `Cn1c2c(c(=O)[nH]c1=O)C(NC(=O)c1ccco1)(C(F)(F)F)C(=O)N2` (stereo not given), the viability was 112% in experiment [1]; 112% (inactive) in experiment [3]; 93.3% (inactive) in experiment [4]; 96.5% (inactive) in experiment [5]; 92.3% in experiment [6] (setting [9]); 96.5% in experiment [6] (setting [10]). Further, the Her2 level in experiment [2] was 118% (inactive). Besides, the differential viability (reversal) in experiment [6] (H69AR cells + 2 uM doxorubicin) was 4.25% (inactive). Moreover, the inhibition in experiment [7] is -1.45% (inactive); in experiment [8] it was 0.66% (inactive).
On to `N#CC(C(=O)CCN1C(=O)C2CC=CCC2C1=O)c1nc2ccccc2[nH]1` (stereo not given), for which the viability in experiment [1] was 116%; in experiment [3], 116% (inactive); in experiment [4], 95.9% (inactive); in experiment [5], 91.1% (inactive); in experiment [6] (setting [9]), 87.2%; in experiment [6] (setting [10]), 91.1%. In addition, in experiment [2], the Her2 level is 98% (inactive). In experiment [6] (H69AR cells + 2 uM doxorubicin), the differential viability (reversal) is 3.88% (inactive). For the same compound, the values for the inhibition in experiment [7] and in experiment [8] were -5.07% (inactive) and 6.23% (inactive), respectively.
On to `CCOC(=O)CN1CC23C=CC(O2)C(C(=O)NCc2ccc(F)cc2)C3C1=O` (stereo not given), for which the viability in experiment [1] is 88%; in experiment [3], 88% (inactive); in experiment [4] it was 102% (inactive); in experiment [5], 98.9% (inactive); in experiment [6] (setting [9]) it was 86.4%; in experiment [6] (setting [10]), 98.9%. For the same compound, the Her2 level in experiment [2] was 93.5% (inactive). Further, the differential viability (reversal) in experiment [6] (H69AR cells + 2 uM doxorubicin) is 12.5% (inactive). Besides, the inhibition in experiment [7] is -0.38% (inactive); in experiment [8] it was -0.17% (inactive).
